The text below walks through data of ChEMBL document CHEMBL1136004, “Ethyl (3S,4aR,6S,8aR)-6-(4-ethoxycar- bonylimidazol-1-ylmethyl)decahydroiso-quinoline-3-carboxylic ester: a prodrug of a GluR5 kainate receptor antagonist active in two animal models of acute migraine” (J Med Chem, 2002).

Test [1] deals with T1, Glutamate receptor ionotropic, kainate 2 (Homo sapiens, UniProt Q13002). Briefly: Ability to displace binding of [3H]KA to recombinant human KA receptor Ionotropic glutamate receptor ionotropic kainate 2 expressed in EK 293 cell membranes. The procedure, abridged: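 Displacement of [3H]KA binding on membranes from HEK 293 cells expressing the recombinant human kainate receptor subunit. Ki (μM) given as the mean ± SEM from at least three determinations.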

The target of test [2] is Glutamate receptor 3 (Homo sapiens, UniProt P42263). Kind of test: Ability to displace binding of [3H]AMPA to recombinant human Ionotropic glutamate receptor AMPA 3. The procedure, abridged: (§1)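 Radioligand displacement with [3H]AMPA on membranes from HEK 293 cells expressing the cloned human AMPA receptor subunit. Ki (μM) reported as the mean ± SEM of at least three determinations.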

Test [3] addresses T1, Glutamate receptor ionotropic, kainate 2. Briefly: Ability to displace binding of [3H]KA to recombinant human KA receptor Ionotropic glutamate receptor ionotropic kainate 2.
Test [4] concerns the target Glutamate receptor 2 (Homo sapiens, UniProt P42262). Kind of test: Ability to displace binding of [3H]AMPA to recombinant human Ionotropic glutamate receptor AMPA 2.
Test [5] addresses Glutamate receptor 4 (Homo sapiens, UniProt P48058). Kind of test: Ability to displace binding of [3H]AMPA to recombinant human Ionotropic glutamate receptor AMPA 4. Summed up:
as §1

In test [6] the target is Glutamate receptor ionotropic, kainate 1 (Homo sapiens) (UniProt P39086). Briefly: Ability to displace binding of [3H]KA to recombinant human Ionotropic glutamate receptor ionotropic kainate 1.
Test [7] addresses Glutamate receptor 1 (Homo sapiens, UniProt P42261). Kind of test: Ability to displace binding of [3H]AMPA to recombinant human Ionotropic glutamate receptor AMPA 1. The procedure, abridged: as §1
The target of test [8] is Glutamate receptor ionotropic, kainate 3 (Homo sapiens) (UniProt Q13003). Kind of test: Ability to displace binding of [3H]KA to recombinant human KA receptor Ionotropic glutamate receptor ionotropic kainate 3.
Test [9] in a line: Compound was administered orally 1 h prior to trigeminal stimulation and was evaluated for the decrease extravasation.

The structures appear in SMILES notation. pKi: −log10 of the molar value.

T1 sequence (Q13002 whole entry): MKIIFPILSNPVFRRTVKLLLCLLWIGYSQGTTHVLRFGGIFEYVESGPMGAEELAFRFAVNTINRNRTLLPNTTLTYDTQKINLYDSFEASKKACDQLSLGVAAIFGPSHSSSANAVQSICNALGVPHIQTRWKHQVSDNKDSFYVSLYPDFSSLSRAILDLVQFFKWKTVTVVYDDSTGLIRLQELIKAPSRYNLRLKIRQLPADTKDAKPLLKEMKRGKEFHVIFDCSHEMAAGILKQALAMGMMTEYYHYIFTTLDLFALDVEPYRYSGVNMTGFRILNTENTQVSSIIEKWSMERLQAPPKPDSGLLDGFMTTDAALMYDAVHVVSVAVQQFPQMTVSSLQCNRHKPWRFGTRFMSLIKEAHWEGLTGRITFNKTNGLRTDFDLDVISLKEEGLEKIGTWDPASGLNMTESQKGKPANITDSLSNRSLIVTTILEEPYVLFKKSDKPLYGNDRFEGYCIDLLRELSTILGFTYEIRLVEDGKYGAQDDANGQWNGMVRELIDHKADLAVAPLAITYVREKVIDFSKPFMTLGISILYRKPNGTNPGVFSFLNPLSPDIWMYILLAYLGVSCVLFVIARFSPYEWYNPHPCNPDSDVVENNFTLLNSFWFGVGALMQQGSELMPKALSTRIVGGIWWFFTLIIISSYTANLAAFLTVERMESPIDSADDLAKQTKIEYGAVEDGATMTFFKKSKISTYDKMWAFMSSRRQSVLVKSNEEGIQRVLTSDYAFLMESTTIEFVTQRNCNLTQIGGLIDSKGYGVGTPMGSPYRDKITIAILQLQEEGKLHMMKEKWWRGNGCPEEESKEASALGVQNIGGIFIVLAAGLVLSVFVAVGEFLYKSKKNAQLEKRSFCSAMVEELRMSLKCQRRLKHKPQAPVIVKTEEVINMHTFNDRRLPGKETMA
Glutamate receptor 1, sequence (P42261 whole entry): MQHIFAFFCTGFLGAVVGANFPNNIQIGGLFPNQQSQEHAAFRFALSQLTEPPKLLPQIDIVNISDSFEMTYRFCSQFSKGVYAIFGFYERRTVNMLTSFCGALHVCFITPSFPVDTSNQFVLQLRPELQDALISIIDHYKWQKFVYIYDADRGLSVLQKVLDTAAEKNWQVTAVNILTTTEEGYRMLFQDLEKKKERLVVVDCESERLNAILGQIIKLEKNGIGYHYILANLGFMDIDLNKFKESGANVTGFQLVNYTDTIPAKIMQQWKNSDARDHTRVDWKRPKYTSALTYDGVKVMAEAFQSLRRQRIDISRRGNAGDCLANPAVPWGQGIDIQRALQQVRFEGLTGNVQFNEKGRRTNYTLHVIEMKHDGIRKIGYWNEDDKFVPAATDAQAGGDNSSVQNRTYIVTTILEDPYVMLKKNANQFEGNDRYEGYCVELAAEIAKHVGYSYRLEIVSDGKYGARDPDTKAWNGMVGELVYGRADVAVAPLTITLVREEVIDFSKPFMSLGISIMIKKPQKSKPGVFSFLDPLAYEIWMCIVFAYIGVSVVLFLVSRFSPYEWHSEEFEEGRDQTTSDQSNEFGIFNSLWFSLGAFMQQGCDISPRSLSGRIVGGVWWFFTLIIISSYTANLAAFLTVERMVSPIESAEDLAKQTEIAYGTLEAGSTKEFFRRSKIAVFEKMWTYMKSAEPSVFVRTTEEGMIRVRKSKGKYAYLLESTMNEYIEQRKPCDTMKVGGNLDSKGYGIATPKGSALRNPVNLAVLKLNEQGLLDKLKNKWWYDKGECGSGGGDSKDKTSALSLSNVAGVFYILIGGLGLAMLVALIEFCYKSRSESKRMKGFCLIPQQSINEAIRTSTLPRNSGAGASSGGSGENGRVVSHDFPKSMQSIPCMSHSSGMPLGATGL
Glutamate receptor 4, sequence (P48058 whole entry): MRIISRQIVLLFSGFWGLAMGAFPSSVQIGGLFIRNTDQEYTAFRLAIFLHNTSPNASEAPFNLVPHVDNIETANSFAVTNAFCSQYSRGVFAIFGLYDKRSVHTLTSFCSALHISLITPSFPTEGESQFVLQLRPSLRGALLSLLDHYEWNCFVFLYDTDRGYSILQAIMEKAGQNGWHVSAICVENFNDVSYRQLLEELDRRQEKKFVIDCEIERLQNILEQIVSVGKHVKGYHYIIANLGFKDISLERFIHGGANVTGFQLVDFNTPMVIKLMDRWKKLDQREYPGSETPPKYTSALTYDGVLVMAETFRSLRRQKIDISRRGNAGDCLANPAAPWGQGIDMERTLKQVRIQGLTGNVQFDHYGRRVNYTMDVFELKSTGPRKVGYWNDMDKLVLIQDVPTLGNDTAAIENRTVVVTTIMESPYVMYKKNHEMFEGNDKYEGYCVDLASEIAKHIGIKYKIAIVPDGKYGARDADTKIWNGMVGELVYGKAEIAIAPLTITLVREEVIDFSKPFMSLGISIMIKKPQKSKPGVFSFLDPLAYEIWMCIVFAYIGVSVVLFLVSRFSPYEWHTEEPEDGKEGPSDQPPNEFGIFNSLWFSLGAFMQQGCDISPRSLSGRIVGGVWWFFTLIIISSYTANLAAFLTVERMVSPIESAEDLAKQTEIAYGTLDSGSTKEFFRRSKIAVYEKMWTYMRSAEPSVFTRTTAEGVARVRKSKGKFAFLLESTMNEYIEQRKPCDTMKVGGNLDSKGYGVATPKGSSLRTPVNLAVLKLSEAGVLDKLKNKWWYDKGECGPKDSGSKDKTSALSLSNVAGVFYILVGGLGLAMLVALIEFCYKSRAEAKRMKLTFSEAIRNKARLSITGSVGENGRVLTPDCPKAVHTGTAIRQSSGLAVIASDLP
Glutamate receptor 3, sequence (P42263 whole entry): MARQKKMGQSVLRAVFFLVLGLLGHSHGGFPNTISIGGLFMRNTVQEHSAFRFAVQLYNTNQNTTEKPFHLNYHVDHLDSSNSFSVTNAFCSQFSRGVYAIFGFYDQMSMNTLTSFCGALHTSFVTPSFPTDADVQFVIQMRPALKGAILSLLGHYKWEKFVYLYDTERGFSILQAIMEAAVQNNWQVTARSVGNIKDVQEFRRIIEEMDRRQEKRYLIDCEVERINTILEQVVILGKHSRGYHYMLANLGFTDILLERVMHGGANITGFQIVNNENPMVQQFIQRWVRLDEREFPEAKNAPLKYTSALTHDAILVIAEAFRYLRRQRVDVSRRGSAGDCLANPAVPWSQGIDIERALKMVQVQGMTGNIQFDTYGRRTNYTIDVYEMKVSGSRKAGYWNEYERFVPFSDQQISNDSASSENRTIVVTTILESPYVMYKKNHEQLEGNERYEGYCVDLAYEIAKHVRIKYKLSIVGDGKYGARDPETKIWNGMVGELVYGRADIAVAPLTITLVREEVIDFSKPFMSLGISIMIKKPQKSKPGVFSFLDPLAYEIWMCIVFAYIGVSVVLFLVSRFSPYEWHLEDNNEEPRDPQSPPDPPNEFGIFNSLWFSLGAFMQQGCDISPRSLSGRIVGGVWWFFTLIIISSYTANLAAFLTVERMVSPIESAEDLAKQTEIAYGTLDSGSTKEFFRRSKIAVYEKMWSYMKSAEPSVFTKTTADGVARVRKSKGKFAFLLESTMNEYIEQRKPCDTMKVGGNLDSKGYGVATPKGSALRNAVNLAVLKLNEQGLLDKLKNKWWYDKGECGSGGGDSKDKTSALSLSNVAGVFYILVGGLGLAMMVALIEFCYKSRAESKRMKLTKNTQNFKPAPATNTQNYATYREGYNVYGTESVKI
Glutamate receptor 2, sequence (P42262 whole entry): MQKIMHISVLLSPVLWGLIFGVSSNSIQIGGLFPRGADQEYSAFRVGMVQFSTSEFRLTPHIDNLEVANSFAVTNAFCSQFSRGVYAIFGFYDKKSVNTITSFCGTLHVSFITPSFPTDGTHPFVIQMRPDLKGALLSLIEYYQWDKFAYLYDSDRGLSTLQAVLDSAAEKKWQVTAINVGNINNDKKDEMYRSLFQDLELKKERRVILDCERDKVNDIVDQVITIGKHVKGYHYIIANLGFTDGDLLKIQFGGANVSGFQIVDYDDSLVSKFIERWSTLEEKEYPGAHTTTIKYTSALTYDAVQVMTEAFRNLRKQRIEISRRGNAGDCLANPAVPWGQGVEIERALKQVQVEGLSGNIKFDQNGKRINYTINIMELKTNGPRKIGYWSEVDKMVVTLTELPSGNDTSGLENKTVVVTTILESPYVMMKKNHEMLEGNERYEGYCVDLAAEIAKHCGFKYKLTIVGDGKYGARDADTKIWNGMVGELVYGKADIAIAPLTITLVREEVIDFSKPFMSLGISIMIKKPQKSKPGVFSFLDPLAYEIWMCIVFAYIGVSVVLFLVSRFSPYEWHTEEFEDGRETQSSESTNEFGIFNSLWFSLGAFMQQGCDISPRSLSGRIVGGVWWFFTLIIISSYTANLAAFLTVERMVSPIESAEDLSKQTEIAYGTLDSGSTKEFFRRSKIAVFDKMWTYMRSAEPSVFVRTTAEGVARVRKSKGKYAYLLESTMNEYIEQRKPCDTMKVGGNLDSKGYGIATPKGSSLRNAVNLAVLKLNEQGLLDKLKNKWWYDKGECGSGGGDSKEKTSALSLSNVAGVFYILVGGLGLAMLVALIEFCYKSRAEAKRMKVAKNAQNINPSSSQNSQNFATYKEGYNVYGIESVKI

On to `O=C(O)c1cn(C[C@H]2CC[C@H]3CN[C@H](C(=O)O)C[C@H]3C2)cn1`, for which the negative-log Ki (pKi) in [1] was 3.63; in test [2] it was 3.61; in test [3] it was under 3.00; in test [4], 3.93; in test [5] it was 3.58; in test [6] it was 6.81. In addition, the pKi is 3.87 in test [7] and 4.31 in [8].
Turning to `NS(=O)(=O)c1cccc2c1c([N+](=O)[O-])cc1nc(O)c(O)nc12` [NBQX], in test [7], the pKi is 5.80.
As to `CN(C)CCc1c[nH]c2ccc(Cn3cncn3)cc12` [RIZATRIPTAN], the ID50 in test [9] is 8 µg/kg.
Take `O=C(O)[C@@H]1C[C@H]2C[C@@H](CCc3nn[nH]n3)CC[C@H]2CN1` [TEZAMPANEL ANHYDROUS]: the negative logarithm of the Ki (pKi) in [1] is under 4.00; in test [2], 4.49; in [3], under 4.00; in [5], 4.30; in [6], 5.38; in test [7], 5.04. In addition, the negative logarithm of the Ki (pKi) in test [8] was under 4.00.
